# Assay results: article PMC7524064 (ESC Heart Failure, 2020)
# Legend:
# human atrial trabeculae = test: Contractility of human atrial trabeculae
# Method in brief: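 Right atrial appendage trabeculae came from patients undergoing aorto-coronary bypass and were held isometric. After about 30 min equilibration they were stretched to maximal steady-state twitch force and paced at 1 Hz. Test compound (1, 3, 10 μM) or KN93 (5 μM) was washed in for 20 min. Post-rest pauses were 10, 30 and 120 s. Developed and diastolic tension were normalized to each patient's vehicle control.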
# [1] = system: human atrial cardiomyocytes; test: Ca sparks and SR Ca leak, confocal line scans; type: cell-based; details: AIP (2 μM)
# Method in brief: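 Myocytes on laminin-coated chambers were loaded 15 min with 10 μmol/L Fluo-4 AM plus 0.02% (w/v) pluronic acid. They were superfused with normal Tyrode solution and imaged by laser-scanning confocal line scans at room temperature. Treatments were test compound at 1, 3 or 10 μM, or myristoylated AIP at 2 μM.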
# [2] = system: human atrial cardiomyocytes; test: Action potentials in human atrial cardiomyocytes; type: cell-based; details: RA608 1, 3, 10 μM; AIP
# Method in brief: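 Ruptured-patch whole-cell current clamp at room temperature on isolated human atrial cardiomyocytes from seven patients. Action potentials were recorded with vehicle, test compound at 1, 3 or 10 μM, or myristoylated AIP.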
# [3] = system: murine ventricular cardiomyocytes; test: Action potentials in murine ventricular cardiomyocytes; type: cell-based, mouse; details: RA608 1, 3, 10 μM; myristoylated AIP 2 μmol/L
molecule,measurement,setting,value
COc1ccc(S(=O)(=O)N(CCO)c2ccccc2CN(C)C/C=C/c2ccc(Cl)cc2)cc1 [KN93],contraction amplitude after pause,"human atrial trabeculae; KN93 5 μmol/L, compared with RA608",comparable increase
same,diastolic tension normalized to vehicle,human atrial trabeculae; KN93 (5 μM),only a trend to decrease
same,relaxation time (time to 80% of relaxation),"human atrial trabeculae; RA608 1, 3, 10 μM, KN93 5 μM",neither RA608 nor KN93 resulted in significant alterations
autocamtide‐2‐related autoinhibitory peptide [AIP],SR Ca leak vs vehicle,[1],significantly reduced
same,"AP duration (APD50, APD80) vs vehicle",[2],no significant effect
same,AP duration (APD50),[3],no significant effect
